The species named for data set [1] is Rattus norvegicus. Description: Substrate property, maximum velocity relative to ADP (100) in rat muscle pyruvate kinase was determined. In kind it is ADME, organism-based. To be noted: in vivo. The gist of the method: (§1)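 Rat muscle, liver and kidney pyruvate kinase isozymes, isolated as before, with ADP analogues as substrate. Optical density change at 340 nm, 22-24 °C, 1 mL. Five or more substrate concentrations. Km and Vmax come from linear Lineweaver-Burk plots, with Vmax relative to ADP (100).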

Data set [2] can be described thus: Substrate property, maximum velocity relative to ADP (100) in rat muscle pyruvate kinase was determined. To be noted: in vitro.
Data set [3] is described as follows: Reaction velocity relative to ATP (=1) in yeast hexokinase was determined at 5 mM concentration. The format is ADME. To be noted: 5000 µM.
The species named for data set [4] is Rattus norvegicus. Description: Substrate concentration for half maximum- reaction velocity in rat liver pyruvate kinase. In kind it is ADME, organism-based. To be noted: in vivo. The gist of the method: as §1
Data set [5] is filed under the species Rattus norvegicus. Description: Substrate concentration for half maximum-velocity in rat kidney pyruvate kinase was determined. To be noted: in vivo. The format is ADME, organism-based. A digest of the protocol: as §1
For data set [6], the species on record is Rattus norvegicus. Description: Substrate concentration for half maximum-velocity in rat muscle pyruvate kinase was determined. The format is ADME, organism-based. To be noted: in vivo. A digest of the protocol:
as §1

The species named for data set [7] is Rattus norvegicus. Description: Substrate property, maximum velocity relative to ADP (100) in rat kidney pyruvate kinase was determined. In kind it is ADME, organism-based. To be noted: in vivo. The gist of the method: as §1
The species named for data set [8] is Rattus norvegicus. Description: Substrate property, maximum velocity relative to ADP (100) in rat liver pyruvate kinase was determined. To be noted: in vivo. In kind it is ADME, organism-based. A digest of the protocol: as §1
Data set [9] is filed under the species Rattus norvegicus. Description: Maximum velocity in rat liver adenylate kinase II relative to ATP(=100). To be noted: in vivo. In kind it is ADME, organism-based. The gist of the method: (§2)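 Rat liver AK II and AK III, isolated as before. Optical density change at 340 nm followed at 22-24 °C in 1 mL. Five or more substrate concentrations; stocks contained equimolar MgCl2. Vmax comes from linear Lineweaver-Burk plots and is expressed relative to ATP (100).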

Data set [10] is filed under the species Rattus norvegicus. Description: Maximum velocity in rat liver adenylate kinase III relative to ATP(=100). The format is ADME, organism-based. To be noted: in vivo. The gist of the method:
as §2

Data set [11] has as its target Adenylate kinase 2, mitochondrial (Rattus norvegicus, UniProt P29410). Description: Competitive inhibition of adenylate kinase II in rat liver with respect to ATP. In kind it is tissue-based. The gist of the method: (§3)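 Rat liver adenylate kinase isozymes (AK II, AK III), isolated as before. Read as rate of change in optical density at 340 nm, 22-24 °C, 1 mL final volume. Five or more levels of ATP at each of two inhibitor levels, inhibitor at 1-5 times the inhibition constant. Ki taken from replots of inhibitor concentration vs Lineweaver-Burk slopes. Stocks contained equimolar MgCl2.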

In data set [12] the target is GTP:AMP phosphotransferase AK3, mitochondrial (Rattus norvegicus, UniProt P29411). Description: Competitive inhibition of adenylate kinase III in rat liver with respect to ATP. The format is tissue-based. The gist of the method: as §3
Sequence of GTP:AMP phosphotransferase AK3, mitochondrial (P29411 whole entry): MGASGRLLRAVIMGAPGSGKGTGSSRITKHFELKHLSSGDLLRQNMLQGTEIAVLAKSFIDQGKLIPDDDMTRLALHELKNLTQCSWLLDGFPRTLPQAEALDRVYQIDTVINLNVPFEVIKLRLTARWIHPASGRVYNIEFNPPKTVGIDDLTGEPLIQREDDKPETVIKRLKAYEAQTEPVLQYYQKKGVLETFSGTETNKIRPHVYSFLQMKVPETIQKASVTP
Data set [13] is filed under the species Rattus norvegicus. Description: Maximum velocity relative to ADP (100) in rat muscle pyruvate kinase was determined. To be noted: in vivo. The format is ADME, organism-based. The gist of the method:
as §1

For `CC(=O)NCCCCCCNc1nc2c(N)ncnc2n1[C@@H]1O[C@H](COP(=O)(O)OP(=O)(O)O)[C@@H](O)[C@H]1O`, the Vmax in [1] and in [2] was 0% throughout.
On to `CN(CCCN(C)C(=O)CCCCNc1ncnc2c1ncn2[C@@H]1O[C@H](COP(=O)(O)OP(=O)(O)OP(=O)(O)O)[C@@H](O)[C@H]1O)C(=O)CCCCNC(=O)CI`, for which the “Velocity relative to ATP” value in [3] is reported as 0.73.
Consider `Nc1ncnc2c1nc(NCCCCCCCCNC(=O)CI)n2[C@@H]1O[C@H](COP(=O)(O)OP(=O)(O)OP(=O)(O)O)[C@@H](O)[C@H]1O`, for which the “Velocity relative to ATP” value in [3] came out at 0.54.
Take `CC(=O)N(C)CCCCN(C)c1ncnc2c1ncn2[C@@H]1O[C@H](COP(=O)(O)OP(=O)(O)O)[C@@H](O)[C@H]1O`: the Km was 700 µM in [4], 1700 µM in [5] and 3600 µM in [6]. The Vmax in data set [1] was 20%; in data set [7], 18%; in [8] it was 21%.
On to `CC(=O)N(C)CCCCN(C)c1ncnc2c1ncn2[C@@H]1O[C@H](COP(=O)(O)OP(=O)(O)OP(=O)(O)O)[C@@H](O)[C@H]1O`, for which the Vmax in [9] and in [10] was 0% in each case. The Ki in [11] is 1100 µM; in data set [12], 900 µM.
Regarding `O=C(CI)NCCCCCCCCNc1ncnc2c1ncn2[C@@H]1O[C@H](COP(=O)(O)OP(=O)(O)OP(=O)(O)O)[C@@H](O)[C@H]1O`, the “Velocity relative to ATP” value in data set [3] worked out at 1.8.
The same measure, in the same setting: for `CN(CCCCN(C)c1ncnc2c1ncn2[C@@H]1O[C@H](COP(=O)(O)OP(=O)(O)OP(=O)(O)O)[C@@H](O)[C@H]1O)C(=O)CCCNC(=O)CI` the value was 1.2.
Turning to `CN(CCCN(C)C(=O)CCCCNc1ncnc2c1ncn2[C@@H]1O[C@H](COP(=O)(O)OP(=O)(O)O)[C@@H](O)[C@H]1O)C(=O)CCCCNC(=O)OCc1ccccc1`, in data set [6], the Km is 70 µM. In addition, the Vmax in data set [13] came out at 1.5%.

The record behind these values is ChEMBL document CHEMBL1122036, “Use of adenine nucleotide derivatives to assess the potential of exo-active-site-directed reagents as species- or isozyme-specific enzyme inactivators. 3. Synthesis of adenosine 5'-triphosphate derivatives with N6- or 8-substituents bearing iodoacetyl groups” (J Med Chem, 1982).
